The target of data set [1] is T1, Dipeptidyl peptidase 4 (Homo sapiens, UniProt P27487). Nature of the data set: Stability of the compound assessed as recombinant human DPP4-mediated compound degradation at 0.1 mM measured after 24 hrs by reverse-phase HPLC/MS analysis. In kind it is ADME. The settings on record: 100 µM. The method, boiled down:
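GLP-1 peptides (0.1 mM) incubated at 37 °C with recombinant human DPP IV in 50 mM HEPES, 0.14 M NaCl, pH 8.0, up to 24 h; acid-quenched samples analysed by RP-HPLC-MS for intact peptide.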

Data set [2] deals with T1, Dipeptidyl peptidase 4. Nature of the data set: Competitive inhibition of human recombinant DPP4 using AP-pNA as substrate preincubated for 30 mins followed by substrate addition measured after 30 mins by spectrophotometric analysis.
Data set [3] deals with T2, Trypsin (Sus scrofa, UniProt P00761). Nature of the data set: Stability of the compound assessed as porcine pancreatic trypsin-mediated compound degradation at 0.1 mM after 8 hrs by reverse-phase HPLC/MS analysis. In kind it is ADME. The note with it: pig, isolated protein, 100 µM.
The target of data set [4] is DPP4 (dipeptidyl peptidase 4) (Sus scrofa, UniProt P22411). Description: Stability of the compound assessed as porcine DPP4-mediated compound degradation measured intact level at 0.1 mM measured at 30 mins by reverse-phase HPLC/MS analysis. Format: ADME. The note with it: pig, read-out: Stability. In short, it runs like this: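 Synthetic hexapeptides (0.1 mM) incubated at 37 °C with 10 mU/mL DPP IV purified from porcine kidney in 50 mM HEPES, 0.14 M NaCl, pH 8.0; intact peptide by HPLC-MS, expressed as percent of time-zero value.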

For data set [5], the target named is alpha-lytic protease (alpha-LP) (Lysobacter enzymogenes, UniProt P00778). Description: Stability of the compound assessed as half life of Lysobacter enzymogenes alpha-LP-mediated compound degradation at 0.1 mM by reverse-phase HPLC/MS analysis. Format: ADME.
Data set [6] has as its target T2, Trypsin. Description: Stability of the compound assessed as half life of porcine pancreatic trypsin-mediated compound degradation at 0.1 mM by reverse-phase HPLC/MS analysis. In kind it is ADME. The note with it: pig.

Square brackets hold non-standard residues; d marks the D form. Peptide text beside a SMILES is read from it. ξ: configuration not given here. ξTle = CC(C)(C)C(N)C(=O)O

T1 sequence (P27487 whole entry): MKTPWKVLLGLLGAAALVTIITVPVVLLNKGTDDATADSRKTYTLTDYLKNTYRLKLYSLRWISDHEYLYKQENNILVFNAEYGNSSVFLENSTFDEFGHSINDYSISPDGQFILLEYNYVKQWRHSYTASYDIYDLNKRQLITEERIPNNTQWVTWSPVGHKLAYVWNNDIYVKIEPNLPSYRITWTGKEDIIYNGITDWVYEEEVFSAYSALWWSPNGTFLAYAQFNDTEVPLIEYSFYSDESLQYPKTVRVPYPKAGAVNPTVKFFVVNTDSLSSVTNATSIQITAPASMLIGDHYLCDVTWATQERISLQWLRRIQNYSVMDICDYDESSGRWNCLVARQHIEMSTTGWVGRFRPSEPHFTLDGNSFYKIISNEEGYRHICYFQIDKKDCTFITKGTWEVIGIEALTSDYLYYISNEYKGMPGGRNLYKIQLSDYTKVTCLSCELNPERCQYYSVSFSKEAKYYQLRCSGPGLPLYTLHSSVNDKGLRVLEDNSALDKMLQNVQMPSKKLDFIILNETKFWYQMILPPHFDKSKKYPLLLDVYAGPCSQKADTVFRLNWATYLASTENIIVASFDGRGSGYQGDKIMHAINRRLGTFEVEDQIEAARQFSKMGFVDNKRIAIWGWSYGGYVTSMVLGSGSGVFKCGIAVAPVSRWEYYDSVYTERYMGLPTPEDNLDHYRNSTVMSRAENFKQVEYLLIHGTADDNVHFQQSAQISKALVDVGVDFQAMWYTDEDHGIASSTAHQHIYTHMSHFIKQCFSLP
T2 sequence (P00761 whole entry): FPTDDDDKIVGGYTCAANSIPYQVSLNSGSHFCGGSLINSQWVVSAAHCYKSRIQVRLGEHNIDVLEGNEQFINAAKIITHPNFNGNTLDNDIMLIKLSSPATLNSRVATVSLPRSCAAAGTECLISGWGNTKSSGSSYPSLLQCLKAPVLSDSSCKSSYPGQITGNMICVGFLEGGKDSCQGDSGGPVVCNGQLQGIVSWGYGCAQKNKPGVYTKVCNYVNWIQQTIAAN
Chain of DPP4 (dipeptidyl peptidase 4) (P22411 whole entry): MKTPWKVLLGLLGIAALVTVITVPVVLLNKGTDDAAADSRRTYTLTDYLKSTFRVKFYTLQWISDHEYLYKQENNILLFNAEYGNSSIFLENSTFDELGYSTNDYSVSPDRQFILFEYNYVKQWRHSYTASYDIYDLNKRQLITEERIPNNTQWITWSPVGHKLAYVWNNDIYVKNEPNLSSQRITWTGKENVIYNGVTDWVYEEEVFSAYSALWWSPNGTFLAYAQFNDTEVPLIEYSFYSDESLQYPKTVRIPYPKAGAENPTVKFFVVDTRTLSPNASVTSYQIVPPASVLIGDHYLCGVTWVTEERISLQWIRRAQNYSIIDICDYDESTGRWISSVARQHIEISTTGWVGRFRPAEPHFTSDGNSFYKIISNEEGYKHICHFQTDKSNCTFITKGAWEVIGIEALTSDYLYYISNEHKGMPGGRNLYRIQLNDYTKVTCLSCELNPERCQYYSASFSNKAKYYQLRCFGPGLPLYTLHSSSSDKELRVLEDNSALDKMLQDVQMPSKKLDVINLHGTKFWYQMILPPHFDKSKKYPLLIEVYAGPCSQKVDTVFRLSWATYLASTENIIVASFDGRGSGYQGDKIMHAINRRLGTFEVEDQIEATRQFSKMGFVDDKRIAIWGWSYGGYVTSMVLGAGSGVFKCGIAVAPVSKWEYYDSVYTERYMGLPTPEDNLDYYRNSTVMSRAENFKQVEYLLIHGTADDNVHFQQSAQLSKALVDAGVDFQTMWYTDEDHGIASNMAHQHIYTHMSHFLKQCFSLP
Chain of alpha-lytic protease (alpha-LP) (P00778 whole entry): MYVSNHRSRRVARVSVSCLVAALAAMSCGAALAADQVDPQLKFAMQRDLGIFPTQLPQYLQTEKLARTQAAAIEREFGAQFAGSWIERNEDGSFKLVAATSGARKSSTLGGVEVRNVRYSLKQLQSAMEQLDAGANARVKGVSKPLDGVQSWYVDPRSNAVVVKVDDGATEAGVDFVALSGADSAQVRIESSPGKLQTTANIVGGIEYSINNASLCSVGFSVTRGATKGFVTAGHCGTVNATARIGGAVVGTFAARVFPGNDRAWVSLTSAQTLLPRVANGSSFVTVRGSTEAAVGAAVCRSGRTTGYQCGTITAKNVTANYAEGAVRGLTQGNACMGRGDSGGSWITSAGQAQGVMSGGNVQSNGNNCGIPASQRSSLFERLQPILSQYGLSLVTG

As usually defined, the Ki is the dissociation constant of the complex between target and ligand, obtained from inhibition or displacement. As for `CC(C)[C@H](N)C(=O)N1CCC[C@H]1C(=O)NC(C(=O)N1CCC[C@H]1C(=O)N[C@@H](CCCNC(=N)N)C(N)=O)C(C)(C)C` (stereo partly specified) (H-VP[ξTle]PR-NH2), in data set [1], the Stability result is given as “Stable”. Further, the Ki in data set [2] was determined as 4.5 µM. On to `CC(C)C[C@H](NC(=O)[C@@H](N)CC(C)C)C(=O)N1CCC[C@H]1C(=O)N[C@@H](CCCNC(=N)N)C(=O)NC(C(=O)N[C@@H](C)C(=O)N[C@@H](CC(N)=O)C(=O)NCC(=O)N[C@@H](CO)C(=O)N[C@@H](CO)C(=O)N[C@@H](Cc1ccccc1)C(=O)N[C@H](C(=O)N[C@H](C(=O)N[C@H](C(=O)O)C(C)C)[C@@H](C)O)C(C)C)C(C)(C)C` (stereo partly specified) (H-LLPR[ξTle]ANGSSFVTV-OH), for which the Stability entry in data set [3] is given as “Stable”. For `CC[C@H](C)[C@H](NC(=O)[C@@H]1CCCN1C(=O)[C@H](C)N)C(=O)N[C@@H](CO)C(=O)N[C@@H](Cc1c[nH]c2ccccc12)C(=O)N[C@@H](CO)C(=O)O` (H-APISWS-OH), the remaining at 0.5 h, 100 µM in data set [4] was under 70%.

One may read the half-life as the time needed for the level to fall by half in the phase considered. `CC(C)C[C@H](NC(=O)[C@@H](N)CC(C)C)C(=O)N1CCC[C@H]1C(=O)N[C@@H](CCCNC(=N)N)C(=O)N[C@H](C(=O)N[C@@H](C)C(=O)N[C@@H](CC(N)=O)C(=O)NCC(=O)N[C@@H](CO)C(=O)N[C@@H](CO)C(=O)N[C@@H](Cc1ccccc1)C(=O)N[C@H](C(=O)N[C@H](C(=O)N[C@H](C(=O)O)C(C)C)[C@@H](C)O)C(C)C)C(C)C` (H-LLPRVANGSSFVTV-OH): the half-life at 100 µM in data set [5] and in data set [6] was 24 min each time.

Values taken from ChEMBL document CHEMBL3085773, “A general method for making peptide therapeutics resistant to serine protease degradation: application to dipeptidyl peptidase IV substrates” (J Med Chem, 2013).
